Test results reported in ChEMBL document CHEMBL2177011, “Discovery, synthesis, and biological evaluation of orally active pyrrolidone derivatives as novel inhibitors of p53-MDM2 protein-protein interaction” (J Med Chem, 2012).
One block for each compound: values may come before it.

How the values were obtained:
[1] = biological target: Tumour suppressor p53/oncoprotein Mdm2 (Homo sapiens, UniProt Q00987); test: (§1) Inhibition of p53-MDM2 interaction after 1 hr by fluorescence polarization assay; type: protein assay
Chain of Tumour suppressor p53/oncoprotein Mdm2 (Homo sapiens, UniProt Q00987) (P04637 whole entry): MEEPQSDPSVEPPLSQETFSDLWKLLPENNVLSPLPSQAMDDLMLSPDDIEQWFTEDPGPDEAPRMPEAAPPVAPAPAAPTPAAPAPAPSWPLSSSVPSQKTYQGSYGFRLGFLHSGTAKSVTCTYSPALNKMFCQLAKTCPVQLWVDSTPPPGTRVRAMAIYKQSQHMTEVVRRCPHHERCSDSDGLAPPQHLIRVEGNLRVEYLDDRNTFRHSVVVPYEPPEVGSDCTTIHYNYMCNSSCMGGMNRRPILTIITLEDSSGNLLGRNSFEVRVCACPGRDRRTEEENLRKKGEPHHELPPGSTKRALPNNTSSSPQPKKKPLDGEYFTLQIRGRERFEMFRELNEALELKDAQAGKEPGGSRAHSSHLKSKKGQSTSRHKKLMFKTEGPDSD
Chain of Tumour suppressor p53/oncoprotein Mdm2 (Homo sapiens, UniProt Q00987) (Q00987 whole entry): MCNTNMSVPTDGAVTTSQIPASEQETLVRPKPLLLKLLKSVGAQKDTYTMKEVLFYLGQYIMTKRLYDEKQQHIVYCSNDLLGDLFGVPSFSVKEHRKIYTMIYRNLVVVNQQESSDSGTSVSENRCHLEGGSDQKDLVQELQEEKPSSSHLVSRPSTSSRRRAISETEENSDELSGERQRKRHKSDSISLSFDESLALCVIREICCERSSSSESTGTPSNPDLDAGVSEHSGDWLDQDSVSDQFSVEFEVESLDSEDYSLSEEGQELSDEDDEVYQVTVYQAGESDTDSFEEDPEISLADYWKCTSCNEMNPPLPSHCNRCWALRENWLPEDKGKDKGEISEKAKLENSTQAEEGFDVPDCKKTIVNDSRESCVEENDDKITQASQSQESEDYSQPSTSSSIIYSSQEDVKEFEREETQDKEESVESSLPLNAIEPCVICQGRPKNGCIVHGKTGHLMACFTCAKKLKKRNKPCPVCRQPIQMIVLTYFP

NCI-H1299 = test: Antiproliferative activity against p53 deficient human NCI-H1299 cells after 72 hrs by MTT assay; type: functional, cell-based; conditions: NCI-H1299, 72 h
Procedure, shortened: (§2)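 Cells seeded at 5−6 × 10⁴ per well and cultured 24 h, then exposed in triplicate wells to a range of compound concentrations for 72 h, with 0.1% DMSO as control. MTT (5 mg/mL solution) was added for 4 h at 37 °C, formazan dissolved in DMSO, absorbance read at 570 nm. Drug-free wells served as blanks; IC50 calculated.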

A549 = test: Antiproliferative activity against human A549 cells expressing wild type p53 after 72 hrs by MTT assay; type: functional, cell-based; conditions: Homo sapiens, A549, 72 h; read-out: IC50; procedure, shortened: as §2
U2OS = test: Antiproliferative activity against human U2OS cells expressing wild type p53 after 72 hrs by MTT assay; type: functional, cell-based; procedure, shortened: as §2
SAOS-2 = test: Antiproliferative activity against p53 deficient human Saos2 cells after 72 hrs by MTT assay; type: functional, cell-based; conditions: SAOS-2, 72 h; procedure, shortened: as §2
[2] = biological target: Tumour suppressor p53/oncoprotein Mdm2 (Homo sapiens, UniProt P04637+Q00987); test: as §1; type: protein assay
Chain of Tumour suppressor p53/oncoprotein Mdm2 (Homo sapiens, UniProt P04637+Q00987) (P04637 whole entry): as the sequence (P04637 whole entry) above
Chain of Tumour suppressor p53/oncoprotein Mdm2 (Homo sapiens, UniProt P04637+Q00987) (Q00987 whole entry): as the sequence (Q00987 whole entry) above

[3] = biological target: Tumour suppressor protein p53/Mdm4 (Homo sapiens, UniProt P04637+O15151); test: Inhibition of p53-MDMX interaction after 1 hr by fluorescence polarization assay; type: protein assay
Chain of Tumour suppressor protein p53/Mdm4 (P04637 whole entry): as the sequence (P04637 whole entry) above
Chain of Tumour suppressor protein p53/Mdm4 (O15151 whole entry): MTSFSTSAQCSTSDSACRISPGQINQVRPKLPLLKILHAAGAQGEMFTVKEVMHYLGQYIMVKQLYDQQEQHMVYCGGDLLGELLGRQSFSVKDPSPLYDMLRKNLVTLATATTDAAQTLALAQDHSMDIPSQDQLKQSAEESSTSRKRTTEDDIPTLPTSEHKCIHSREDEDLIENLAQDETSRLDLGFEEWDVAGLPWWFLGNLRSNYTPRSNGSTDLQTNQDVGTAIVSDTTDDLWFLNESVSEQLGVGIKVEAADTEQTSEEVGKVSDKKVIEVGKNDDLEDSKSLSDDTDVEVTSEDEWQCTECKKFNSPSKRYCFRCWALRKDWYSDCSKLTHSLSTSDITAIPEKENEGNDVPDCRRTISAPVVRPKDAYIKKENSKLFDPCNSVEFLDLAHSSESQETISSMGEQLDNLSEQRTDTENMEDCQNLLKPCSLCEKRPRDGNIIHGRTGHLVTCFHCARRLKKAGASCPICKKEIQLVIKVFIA

[4] = Homo sapiens, U2OS, 72 h, read-out: IC50

Ki [1]: 39.4 µM
Structure (SMILES): O=C(C1=C(O)C(=O)N(CCCn2ccnc2)C1c1ccc(Cl)cc1Cl)c1ccccc1 (stereo not given)

IC50 (NCI-H1299): 11.5 µM | IC50 (A549): 20.8 µM | IC50 (U2OS; [4]): 11.5 µM | Ki [1]: 0.12 µM
Structure (SMILES): O=C(C1=C(Nc2ccc(OC(F)(F)F)cc2)C(=O)N(CCCn2ccnc2)C1c1ccc(Br)cc1)c1ccccc1 (stereo not given)
IC50 (SAOS-2): 17.9 µM

Ki [1]: 15.3 µM
Structure (SMILES): O=C(C1=C(O)C(=O)N(CCCn2ccnc2)C1c1ccc(Br)cc1)c1ccccc1[N+](=O)[O-] (stereo not given)

Ki [2]: Not Active
Structure (SMILES): O=C(C1=C(O)C(=O)N(CCCn2ccnc2)C1c1ccc(Br)cc1)c1ccccc1Cl (stereo not given)

IC50 (NCI-H1299): 25.3 µM | IC50 (A549): 52.8 µM | IC50 (U2OS; [4]): 32.5 µM | Ki [1]: 0.47 µM
Structure (SMILES): O=C(C1=C(NCc2ccccc2)C(=O)N(CCCn2ccnc2)C1c1ccc(Br)cc1)c1ccccc1 (stereo not given)
IC50 (SAOS-2): 31.6 µM

IC50 (NCI-H1299): 17 µM | IC50 (A549): 15.7 µM | IC50 (U2OS; [4]): 30.8 µM
Structure (SMILES): C[C@@H](NC1=C(C(=O)c2ccccc2)[C@H](c2ccc(Br)cc2)N(CCCn2ccnc2)C1=O)c1ccccc1
IC50 (SAOS-2): 13.2 µM

Ki [2]: Not Active
Structure (SMILES): O=C(C1=C(O)C(=O)N(CCCn2ccnc2)C1c1cccs1)c1ccccc1 (stereo not given)

Ki [1]: 2.5 µM
Structure (SMILES): COc1ccc(C(=O)C2=C(O)C(=O)N(c3nccs3)C2c2ccc(C)cc2)cc1 (stereo not given)

Ki [3]: Not Active | IC50 (NCI-H1299): 20 µM | IC50 (A549): 73.1 µM | IC50 (U2OS; u2os): Not Active | Ki [1]: 0.29 µM
Structure (SMILES): O=C(C1=C(O)C(=O)N(CCCn2ccnc2)C1c1ccc(Br)cc1)c1ccccc1 (stereo not given)
IC50 (SAOS-2): 31.6 µM

Ki [2]: Not Active
Structure (SMILES): O=C(C1=C(O)C(=O)N(CCCn2ccnc2)C1c1ccsc1)c1ccccc1 (stereo not given)

Ki [1]: 0.91 µM
Structure (SMILES): O=C(C1=C(O)C(=O)N(CCCn2ccnc2)C1c1ccc(Br)cc1)c1ccc(Cl)cc1 (stereo not given)

Ki [1]: 0.78 µM
Structure (SMILES): Cc1ccc(C2C(C(=O)c3ccccc3)=C(O)C(=O)N2CCCn2ccnc2)cc1 (stereo not given)

IC50 (NCI-H1299): 25.8 µM | IC50 (A549): 29.4 µM | IC50 (U2OS; [4]): 24.1 µM | Ki [1]: 0.14 µM
Structure (SMILES): Cc1ccc(NC2=C(C(=O)c3ccccc3)C(c3ccc(Br)cc3)N(CCCn3ccnc3)C2=O)cc1 (stereo not given)
IC50 (SAOS-2): 31.9 µM

Ki [2]: Not Active
Structure (SMILES): O=C(C1=C(O)C(=O)N(CCCn2ccnc2)C1c1ccc2ccccc2c1)c1ccccc1 (stereo not given)

Ki [1]: 0.91 µM
Structure (SMILES): Cc1cc(C)cc(C2C(C(=O)c3ccccc3)=C(O)C(=O)N2CCCn2ccnc2)c1 (stereo not given)

Ki [1]: 2.54 µM
Structure (SMILES): O=C(C1=C(O)C(=O)N(CCCn2ccnc2)C1c1ccc(Br)cc1)c1ccc([N+](=O)[O-])cc1 (stereo not given)

Ki [3]: Not Active | Ki [1]: 2.07 µM
Structure (SMILES): O=C(C1=C(OCc2ccccc2)C(=O)N(CCCn2ccnc2)C1c1ccc(Br)cc1)c1ccccc1 (stereo not given)

Ki [1]: 24.9 µM
Structure (SMILES): O=C(C1=C(O)C(=O)N(CCCn2ccnc2)C1c1ccc(Br)cc1)c1ccc(Br)cc1 (stereo not given)

IC50 (NCI-H1299): 11.5 µM | IC50 (A549): 15.8 µM | IC50 (U2OS; [4]): 11.9 µM | Ki [1]: 0.15 µM
Structure (SMILES): O=C(C1=C(Nc2cccc(Br)c2)C(=O)N(CCCn2ccnc2)C1c1ccc(Br)cc1)c1ccccc1 (stereo not given)
IC50 (SAOS-2): 9.09 µM

Ki [2]: Not Active
Structure (SMILES): O=C(C1=C(O)C(=O)N(CCCn2ccnc2)C1c1ccco1)c1ccccc1 (stereo not given)

Ki [1]: 1.46 µM
Structure (SMILES): O=C(C1=C(O)C(=O)N(CCCn2ccnc2)C1c1ccc(Br)cc1)c1ccc(F)cc1 (stereo not given)

IC50 (NCI-H1299): 25 µM | IC50 (A549): 29.9 µM | IC50 (U2OS; [4]): 22.8 µM | Ki [1]: 0.23 µM
Structure (SMILES): O=C(C1=C(Nc2ccc(Cl)cc2)C(=O)N(CCCn2ccnc2)C1c1ccc(Br)cc1)c1ccccc1 (stereo not given)
IC50 (SAOS-2): 24.8 µM

Ki [1]: 10.7 µM
Structure (SMILES): Cc1ccc(C2C(C(=O)c3ccccc3)=C(O)C(=O)N2CCCn2ccnc2)c(C)c1 (stereo not given)

IC50 (NCI-H1299): 15.6 µM | IC50 (A549): 20.1 µM | IC50 (U2OS; [4]): 16.9 µM | Ki [1]: 0.15 µM
Structure (SMILES): O=C(C1=C(Nc2ccccc2Br)C(=O)N(CCCn2ccnc2)C1c1ccc(Br)cc1)c1ccccc1 (stereo not given)
IC50 (SAOS-2): 19.6 µM

Ki [3]: Not Active | IC50 (NCI-H1299): 17.1 µM | IC50 (A549): 18.5 µM | IC50 (U2OS; [4]): 32.4 µM | Ki [1]: 0.47 µM
Structure (SMILES): CCCCOC1=C(C(=O)c2ccccc2)C(c2ccc(Br)cc2)N(CCCn2ccnc2)C1=O (stereo not given)
IC50 (SAOS-2): 11.6 µM

IC50 (NCI-H1299): 19.2 µM | IC50 (A549): 22.2 µM | IC50 (U2OS; [4]): 13 µM | Ki [1]: 0.19 µM
Structure (SMILES): O=C(C1=C(Nc2ccc(Br)cc2)C(=O)N(CCCn2ccnc2)C1c1ccc(Br)cc1)c1ccccc1 (stereo not given)
IC50 (SAOS-2): 23.8 µM

Ki [1]: 0.43 µM
Structure (SMILES): O=C(C1=C(O)C(=O)N(CCCn2ccnc2)C1c1ccccc1Br)c1ccccc1 (stereo not given)

Ki [1]: 48.8 µM
Structure (SMILES): COc1ccc(CCN2C(=O)C(O)=C(C(=O)c3cccs3)C2c2ccc(C)cc2)cc1 (stereo not given)

Ki [1]: 23.3 µM
Structure (SMILES): O=C(C1=C(O)C(=O)N(CCCn2ccnc2)C1c1ccc(Cl)cc1)c1ccccc1 (stereo not given)

Ki [3]: Not Active | IC50 (NCI-H1299): 10.3 µM | IC50 (A549): 7.29 µM | IC50 (U2OS; [4]): 9.14 µM | Ki [1]: 0.34 µM
Structure (SMILES): CCCCCOC1=C(C(=O)c2ccccc2)C(c2ccc(Br)cc2)N(CCCn2ccnc2)C1=O (stereo not given)
IC50 (SAOS-2): 9.99 µM

Ki [1]: 1.76 µM
Structure (SMILES): c1ccc(CN2CCN(Cc3ccccc3)C2c2cccnc2)cc1

Ki [2]: Not Active
Structure (SMILES): O=C(C1=C(O)C(=O)N(CCCn2ccnc2)C1c1ccccn1)c1ccccc1 (stereo not given)

IC50 (NCI-H1299): 25.4 µM | IC50 (A549): 27.4 µM | IC50 (U2OS; [4]): 30 µM | Ki [1]: 0.43 µM
Structure (SMILES): O=C(C1=C(Nc2ccc(F)cc2)C(=O)N(CCCn2ccnc2)C1c1ccc(Br)cc1)c1ccccc1 (stereo not given)
IC50 (SAOS-2): 32.7 µM

Ki [2]: Not Active
Structure (SMILES): O=C(C1=C(O)C(=O)N(CCCn2ccnc2)C1c1cccc(O)c1)c1ccccc1 (stereo not given)

IC50 (NCI-H1299): 21.2 µM | IC50 (A549): 24.1 µM | IC50 (U2OS; [4]): 25.7 µM | Ki [1]: 0.14 µM
Structure (SMILES): O=C(C1=C(Nc2ccccc2)C(=O)N(CCCn2ccnc2)C1c1ccc(Br)cc1)c1ccccc1 (stereo not given)
IC50 (SAOS-2): 24.4 µM

Ki [1]: 3.59 µM
Structure (SMILES): O=C(C1=C(O)C(=O)N(CCCn2ccnc2)C1c1ccc(Br)cc1)c1ccc(I)cc1 (stereo not given)

Ki [1]: 12 µM
Structure (SMILES): O=C(C1=C(O)C(=O)N(CCc2ccccc2)C1c1ccc(Br)cc1)c1cccs1 (stereo not given)

Ki [1]: 0.7 µM
Structure (SMILES): O=C(C1=C(O)C(=O)N(CCCn2ccnc2)C1c1ccc([N+](=O)[O-])cc1)c1ccccc1 (stereo not given)

Ki [1]: 2.13 µM
Structure (SMILES): O=c1c2cnn(-c3ccccc3)c2nc(Cc2ccccc2)n1Cc1ccccc1

Ki [2]: Not Active
Structure (SMILES): O=C(C1=C(O)C(=O)N(CCCn2ccnc2)C1c1cccnc1)c1ccccc1 (stereo not given)

Ki [2]: Not Active
Structure (SMILES): COc1ccc(C2C(C(=O)c3ccccc3)=C(O)C(=O)N2CCCn2ccnc2)cc1 (stereo not given)

Ki [1]: 10.9 µM
Structure (SMILES): CC(C)(C)c1ccc(C2C(C(=O)c3ccccc3)=C(O)C(=O)N2CCCn2ccnc2)cc1 (stereo not given)

Ki [1]: 86 µM
Structure (SMILES): O=C(CSc1nnc(-c2ccc(O)cc2)n1-c1ccccc1)Nc1ccccc1

IC50 (NCI-H1299): 19.9 µM | IC50 (A549): 20.2 µM | IC50 (U2OS; [4]): 26.2 µM | Ki [1]: 0.35 µM
Structure (SMILES): CCOc1ccc(NC2=C(C(=O)c3ccccc3)C(c3ccc(Br)cc3)N(CCCn3ccnc3)C2=O)cc1 (stereo not given)
IC50 (SAOS-2): 30.9 µM

Ki [1]: 0.81 µM
Structure (SMILES): O=C(C1=C(O)C(=O)N(CCCn2ccnc2)C1c1ccc(C(F)(F)F)cc1)c1ccccc1 (stereo not given)

Ki [2]: Not Active
Structure (SMILES): O=C(C1=C(O)C(=O)N(CCCn2ccnc2)C1c1ccccc1O)c1ccccc1 (stereo not given)

Ki [1]: 0.88 µM
Structure (SMILES): O=C(C1=C(O)C(=O)N(CCCn2ccnc2)C1c1ccc(F)cc1)c1ccccc1 (stereo not given)

Ki [2]: Not Active
Structure (SMILES): O=C(C1=C(O)C(=O)N(CCCn2ccnc2)C1c1ccc(Cl)nc1)c1ccccc1 (stereo not given)

Ki [1]: 0.57 µM
Structure (SMILES): O=C(C1=C(O)C(=O)N(Cc2cccnc2)C1c1ccc(Cl)cc1)c1ccccc1 (stereo not given)

Ki [1]: 1.37 µM
Structure (SMILES): O=C(C1=C(O)C(=O)N(CCCn2ccnc2)C1c1ccc(Cl)cc1)c1ccc2c(c1)OCCO2 (stereo not given)

Ki [1]: 0.83 µM
Structure (SMILES): O=C(C1=C(O)C(=O)N(CCCn2ccnc2)C1c1cccc([N+](=O)[O-])c1)c1ccccc1 (stereo not given)

IC50 (NCI-H1299): 19.4 µM | IC50 (A549): 24.5 µM | IC50 (U2OS; [4]): 12 µM | Ki [1]: 0.27 µM
Structure (SMILES): O=C(C1=C(Nc2ccc(I)cc2)C(=O)N(CCCn2ccnc2)C1c1ccc(Br)cc1)c1ccccc1 (stereo not given)
IC50 (SAOS-2): 23.4 µM
